Most compounds without a hit are left out; they make up all but 4.1% or so of the library.
SMARCA2 act = SMARCA2 (BRM) function activators, primary screen, cell-based, luminescence, high throughput; MG213 cells, MMTV-luciferase reporter, dexamethasone, overnight; activation, % at 9.1 µM; actives 1% (n = 370,000); in the data active = activation above about 7.8%;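 also: 0% = vehicle wells and 100% = reference activator wells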
MPTP inh = mitochondrial permeability transition pore inhibitors, primary screen, biochemical, isolated mouse mitochondria, absorbance | Ca2+ swelling absorbance, 30 min | inhibition, % at 10 µM | actives 1.4% (n = 360,000) | AID 602449, 2012;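 active = inhibition of 50% or more, scaled per plate between neutral and stimulator controls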;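 also: 0% = DMSO wells given calcium and 100% = 1 mM EGTA wells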
ATG4B inh = ATG4B protease inhibitors, primary screen, biochemical, fluorescence, uHTS | AID 504462, 2011 | inhibition, % at 8.33 µM | Cysteine protease ATG4B (Homo sapiens), Q9Y4P1 | actives 0.51% (n = 340,000) | ATG4B cleavage of LC3-PLA2, NBD-HPC fluorescence, 1 h; in the data active = inhibition above about 40%
Target sequence (Q9Y4P1 whole entry, looked up): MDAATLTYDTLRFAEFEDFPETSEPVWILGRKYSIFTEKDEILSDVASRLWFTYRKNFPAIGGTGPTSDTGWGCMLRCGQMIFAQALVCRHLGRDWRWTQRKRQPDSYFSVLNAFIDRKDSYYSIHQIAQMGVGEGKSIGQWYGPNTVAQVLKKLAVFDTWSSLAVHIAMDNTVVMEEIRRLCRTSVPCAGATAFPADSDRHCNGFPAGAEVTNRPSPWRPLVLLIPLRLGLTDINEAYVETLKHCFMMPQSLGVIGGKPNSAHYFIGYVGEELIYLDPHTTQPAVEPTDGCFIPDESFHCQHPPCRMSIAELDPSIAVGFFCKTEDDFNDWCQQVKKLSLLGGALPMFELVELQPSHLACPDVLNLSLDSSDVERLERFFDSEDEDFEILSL
MC4R antag cAMP = MC4R antagonists of cAMP signaling, primary screen, cell-based, TR-FRET, antagonist arm of biased-ligand search. Melanocortin receptor 4 (Homo sapiens), P32245. MC4R-expressing cells, MTII-stimulated cAMP, LANCE TR-FRET. inhibition, % at 6.5 µM. actives 0.48% (n = 360,000). AID 540295, 2011;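 active = inhibition above its plate's cutoff, the mean of tested wells on that plate plus 3 SD, cut at about 29% in these data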;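 also: 0% = Melanotan II alone and 100% = Melanotan II plus saturating MCL0020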
Target sequence (P32245 whole entry, looked up): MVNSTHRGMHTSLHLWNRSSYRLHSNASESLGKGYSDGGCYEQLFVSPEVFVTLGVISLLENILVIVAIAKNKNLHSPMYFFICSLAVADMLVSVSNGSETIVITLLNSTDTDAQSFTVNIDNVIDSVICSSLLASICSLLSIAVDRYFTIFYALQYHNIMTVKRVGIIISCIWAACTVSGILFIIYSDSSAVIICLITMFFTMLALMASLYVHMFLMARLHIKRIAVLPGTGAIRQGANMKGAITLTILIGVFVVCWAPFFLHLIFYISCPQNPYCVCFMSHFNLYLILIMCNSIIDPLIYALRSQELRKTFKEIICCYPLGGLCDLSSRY
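system = U2OS cells with stable human MC4R expression | also added = Melanotan II challenge after compound preincubation | dosing = one concentration, 6.5 µM nominal | incubation = compound 30 min, challenge 1 h, detection 1 h | measured by = TR-FRET with Eu-cAMP and labeled anti-cAMP, 671 nm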
MC4R ag barr = MC4R agonists recruiting beta-arrestin, primary screen, cell-based, luminescence, agonist arm of biased-ligand search | Melanocortin receptor 4 (Homo sapiens), P32245 | U2OS MC4R beta-arrestin complementation; percent of melanotan II response, DMSO zero | activation, % at 8.9 µM | actives 0.98% (n = 360,000);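 active = activation above a per-plate cutoff, the mean activation of sample wells on that plate plus 3 SD, cut at about 8% in these data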
cAMP nonselect = nonselective cAMP signaling inhibitors, parental cells, counter-screen for MC4R biased antagonist project, cell-based, TR-FRET, U2OS, forskolin, triplicate | shares compounds with MC4R antag cAMP | LANCE TR-FRET | inhibition, % at 6.5 µM | actives 26% (n = 1,600) | AID 602193, 2012;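 active = mean inhibition over triplicates above the low-control well mean plus 3 SD, set per campaign, cut at about 13% in these data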;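 also: signal is single emission at 671 nm which falls as cellular cAMP rises; 0% = forskolin-stimulated wells and 100% = buffer without forskolin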
MC4R antag conf = MC4R cAMP antagonists, retest, confirmation, cell-based, TR-FRET | MC4R-expressing cells, MTII-stimulated cAMP | actives 27% (n = 1,600) | shares compounds with MC4R antag cAMP | AID 602195, 2012 | inhibition, % at 6.5 µM; in the data active = inhibition above about 29%;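 also: 0% = agonist stimulated wells alone and 100% = agonist stimulated wells plus saturating reference antagonist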
* marks the source's active call; other numbers are inactive results; nt = no result shown.

SMILES	SMARCA2 act	MPTP inh	ATG4B inh	MC4R antag cAMP	MC4R ag barr	cAMP nonselect	MC4R antag conf
CC(C)CNC(=O)COC(=O)CNC(=O)c1cc(Cl)cc([N+](=O)[O-])c1	-4.7	-0.7	-1.1	32.9*	-1.9	17.2*	32.1*
Cc1ccccc1-n1c(SCC(=O)Nc2c(C)cccc2C)nc(O)cc1=O	-3.4	0.3	5.7	33.5*	1.8	4.1	-7.9
Cc1ccc(-n2nc3ccc(NC(=S)NC(=O)/C=C/c4ccco4)cc3n2)cc1	0.0	-0.6	32.0	41.2*	2.5	4.7	25.7
CC(=O)c1sccc1NC(=O)c1ccccc1C(=O)O	-2.6	0.3	-1.6	71.8*	0.1	29.3*	60.9*
Cc1cccc(CS(=O)(=O)c2ncc(Cl)c(C(=O)NCc3ccccc3)n2)c1	-12.6	-0.7	-12.5	52.3*	-5.0	27.4*	57.2*
N#CCC[C@@H]1CC[C@]2(CCCN(S(=O)(=O)c3ccccc3)C2)O1	-0.1	nt	nt	nt	nt	nt	nt
CC(C)(C)C(=O)OC12CCCN(C1)/C(=C/c1cccc(Cl)c1)C2 (stereo not given)	-1.6	nt	nt	nt	nt	nt	nt
COC(=O)C[C@H]1CC[C@@H]2[C@@H](COc3ccc(NC(=O)Nc4cccc(C)c4)cc3C(=O)N2C)O1	-3.0	nt	nt	nt	nt	nt	nt
Cc1[nH]c2ccccc2c1CC(=O)Nc1ccc(Nc2cccnc2)c(-c2ccc(Cl)c(Cl)c2)c1	-3.5	nt	nt	nt	nt	nt	nt
CC(OC(=O)Cn1cnc2c1c(=O)n(C)c(=O)n2C)C(=O)NC(C)c1ccc(Cl)cc1Cl (stereo not given)	-1.4	2.3	4.2	35.7*	-4.5	12.3	11.9
COc1ccc(-c2cnc3nc[nH]c(=O)c3n2)cc1	0.8	-0.3	4.4	29.0*	1.5	-1.7	-1.7
CC(=O)N(Cc1c(C)nn(-c2ccccc2)c1Cl)c1ccc(Cl)cc1	-1.5	0.1	-11.2	0.0	-0.3	nt	nt
Cc1nc2ccc(NC(=O)c3ccc(Cl)c([N+](=O)[O-])c3)cc2s1	-1.4	38.2	3.6	29.8*	-0.5	10.4	19.8
Nc1ccc(-c2nc3ccc([N+](=O)[O-])cc3[nH]2)cc1	4.5	-9.8	-1.2	-14.5	-1.2	nt	nt
Cc1oc2ccc(OC(=O)c3cccs3)cc2c1C(=O)OC(C)C	-0.8	1.3	4.8	2.8	1.8	nt	nt
Cc1nccc2oc(=O)c(NC(=O)c3ccc(Cl)cc3)cc12	7.4	-0.7	13.3	21.3	-0.9	nt	nt
COc1ccc(-n2cccc2/C=C2\C(=N)N3N=C(C(C)C)SC3=NC2=O)cc1	-3.1	5.2	-4.0	46.6*	-2.4	0.7	8.3
CN(Cc1nccn1C)C(=O)c1cc(COc2cccc(C(F)(F)F)c2)on1	-0.9	-1.0	-3.6	7.6	0.1	nt	nt
CCCCc1cc(=O)oc2c(CN(CC)CC)c(O)c(Cl)cc12	2.3	-0.2	-19.4	3.1	-2.0	nt	nt
CCOc1cccc(/C=N/N2CCN(c3ccc(Cl)cc3)CC2)c1O	-1.8	1.7	3.6	31.9*	0.4	6.0	-7.6
CN(C)c1ccc(S(=O)(=O)NCC(=O)OCC(=O)Nc2cc(Cl)cc(Cl)c2)cc1[N+](=O)[O-]	0.5	6.1	-18.3	30.6*	4.2	18.8*	30.4*
C=C1CC2(OC1=O)c1ccccc1CCc1ccccc12	-10.7	-3.3	-5.8	31.6*	-2.2	38.6*	24.2
CCOc1ccc(CCNC(=O)CCS(=O)(=O)c2ccc(Br)cc2)cc1OCC	1.3	-1.3	-5.1	28.8*	1.0	0.1	9.8
COC(=O)C(Cc1ccc(O)cc1)NC(=O)c1ccccc1 (stereo not given)	-0.9	-1.2	2.3	48.9*	0.1	16.3*	40.7*
COc1ccccc1CNC(=O)C/C(C)=N/NC(=O)COc1ccc(C)cc1Br	-0.8	0.2	-11.2	4.4	0.1	nt	nt
SMILES	SMARCA2 act	MPTP inh	ATG4B inh	MC4R antag cAMP	MC4R ag barr	cAMP nonselect	MC4R antag conf
NC(=O)c1ncn([C@@H]2O[C@H](C(=O)N[C@H](Cc3c[nH]c4ccccc34)C(=O)N3CCN(CC(=O)N4CCCC4)CC3)[C@@H](O)[C@H]2O)n1	-0.8	nt	nt	nt	nt	nt	nt
COc1ccccc1CNCc1cc(OC)c(OC)c(OC)c1	-2.6	-0.4	0.9	30.2*	-1.4	0.4	-6.5
CCC(=O)Nc1ccc2c(c1)C(=O)N(C)[C@@H]1CC[C@@H](CC(=O)NCc3ccc(OC)cc3)O[C@H]1CO2	-2.9	nt	nt	nt	nt	nt	nt
Nn1c(SCC(=O)Nc2cccc3ccccc23)nnc1-c1cc(-c2ccccc2)n[nH]1	-2.5	nt	nt	nt	nt	nt	nt
CC(C)S(=O)(=O)c1csc(C(=O)NNC(=O)Nc2ccccc2)c1Cl	-0.9	1.5	4.1	14.5	-1.2	nt	nt
COc1ccc(-c2csc3nc[nH]c(=O)c23)cc1	5.5	-2.3	0.3	-0.8	-2.1	nt	nt
Cc1ccccc1NC(=O)C(=O)NC(C)CCc1ccccc1 (stereo not given)	-3.5	1.2	9.4	0.9	0.2	nt	nt
CCOC(=O)[C@]12CCCCC/C=C\1N(CCc1ccc(Cl)cc1)C(=O)[C@H]2CC(=O)NCc1cccc2ccccc12	-2.8	nt	nt	nt	nt	nt	nt
COC(=O)[C@]12C[C@H](CC(=O)N3CCN(C(=O)c4ccco4)CC3)C(=O)N(CCc3ccc(OC)c(OC)c3)C1=C[C@H](C(C)(C)C)O[C@@H]2C	-0.8	nt	nt	nt	nt	nt	nt
C=CCN1C(=O)NC(c2ccc(OC)cc2)(C(F)(F)F)S/C1=C(\C#N)c1nnc(N2CCOCC2)n1-c1ccccc1 (stereo not given)	1.9	2.3	5.7	1.9	-0.8	nt	nt
CCC1=NN2C(=N)/C(=C\c3cccn3-c3ccc(C)cc3C)C(=O)N=C2S1	-1.8	10.8	35.9	43.7*	0.9	1.2	9.2
O=c1oc2cc(O)c(Cl)cc2c2ccccc12	-1.8	6.7	-6.2	56.4*	-1.6	41.2*	63.6*
N#Cc1ccc(S(=O)(=O)NCC(=O)OCC(=O)N2CCCC2=O)cc1	-3.2	6.3	1.3	33.7*	-4.6	18.9*	14.1
CCCCc1nnn2c1C1c3cc(Br)ccc3CCN1C(=O)C2 (stereo not given)	1.8	nt	nt	nt	nt	nt	nt
CN(c1ccccc1)S(=O)(=O)c1cccc(NC(=O)c2cncc(Br)c2)c1	0.4	35.9	-5.5	3.3	-3.0	nt	nt
O=[N+]([O-])c1ccc2nc(C(O)C(O)c3nc4ccc([N+](=O)[O-])cc4[nH]3)[nH]c2c1 (stereo not given)	-2.7	-0.2	3.4	1.1	-0.8	nt	nt
COc1ccccc1OCCn1cc(/C=C(\C#N)C(=O)NCc2ccco2)c2ccccc21	-3.8	1.8	-9.7	8.3	1.3	nt	nt

High-throughput results deposited in PubChem by several laboratories.
